The source of these data is publication PMC9828401 (Acta Biochimica et Biophysica Sinica, 2022).

Data set [1] deals with PAC1-R. The conditions noted are these: cited from earlier work.
The subject of data set [2] is RGC-5 cells. Nature of the data set: TUNEL assay, MPP-treated RGC-5 cells. It is filed as cell-based, mouse. As to conditions: 8 mM MPP; for TUNEL signal (MPP-induced apoptosis): pre-treatment with 10 μM peptide.
Another data set has as its system PAC1-R in RGC-5 cells. It is filed as cell-based, mouse. The conditions noted are these: 15 min; for PAC1-R level in RGC-5 cells (immunofluorescence) / nuclear translocation of PAC1-R in RGC-5 cells: 1 μM.
The subject of another data set is PACAP. Nature of the data set: PACAP level determined by ELISA in RGC-5 cells. As to conditions: for positive effect on PACAP expression level: over 10 μM. It is filed as cell-based, mouse. (ELISA stands for enzyme-linked immunosorbent assay.)
The subject of the next data set is PACAP promoter. Description: PACAP promoter activity assay. Format: cell-based, mouse. The conditions noted are these: RGC-5; for positive effect on PACAP’s promoter activity: over 10 μM.
For the next data set, the system named is PAC1-R promoter. Description: PAC1-R promoter activity assay. As to conditions: RGC-5. Format: cell-based, mouse.
The test system of data set [3] is PAC1-R. Nature of the data set: Western blot of PAC1-R in RGC-5 cells. As to conditions: for PAC1-R expression by Western blot: 0.1 μM to 100 μM. It is filed as cell-based, mouse. Summed up: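 RGC-5 cells (F12, 10% FBS) were treated for 30 min with test compound (0.01–100 μM), with or without 50 μM 2-bromopalmitate; controls received serum-free medium. Blots were run by SDS-PAGE/PVDF, probed with rabbit anti-PAC1-R (C-terminal aa 506–525) and anti-β-actin, and detected with HRP-ECL.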
Background: A western blot detects proteins with antibodies after separation by electrophoresis.

Data set [4] relates to RGC-5 cells. Nature of the data set: MTT cell viability assay, MPP-treated RGC-5 PD cell model. Format: cell-based, mouse. As to conditions: for protection against decrease of cell viability induced by MPP: 0.1–100 μM, 2 h before 8 mM MPP. The method in brief: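 RGC-5 cells were seeded at 4×10⁴ per well and pretreated with test compound (0.1–100 μM) for 2 h before 8 mM MPP. After 24 h, MTT (0.5 mg/mL) was added for 4 h and formazan was dissolved in isopropanol. Readout was OD₅₇₀, expressed as % of cells without MPP. At least four parallel replicates, repeated three times.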
In general terms: Formazan colour is commonly taken as a measure of viable cells.

In data set [5] the test system is PAC1-R promoter sequence (−2019 bp to −1739 bp). Nature of the data set: ChIP-PCR, PAC1-R promoter sequence, RGC-5 cells. It is filed as cell-based, mouse. The conditions noted are these: RGC-5, 1 μM, 15 min; antibody to PAC1-R C-terminus; 280 bp product.
Data set [6] deals with PACAP promoter sequence (−858 bp to −536 bp). Description: ChIP-PCR, PACAP promoter sequence, RGC-5 cells. Format: cell-based, mouse. As to conditions: RGC-5, 1 μM, 15 min; antibody to PAC1-R C-terminus; 320 bp product.
The test system of data set [7] is M-PAC1R(Cys25/Ala25)-eGFP. Nature of the data set: Confocal microscopy of nuclear translocation of M-PAC1R. It is filed as cell-based, mouse. The conditions noted are these: 1 μM, 15 min. The method in brief: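 CHO-K1 cells stably expressing C-terminally eGFP-tagged PAC1-R Cys25/Ala25 mutant, from lipofection, G418 (0.8–1 mg/mL) selection and limiting-dilution cloning; at least three clones with similar receptor levels run in parallel. Cells grown in 10% FBS medium at 37°C, 5% CO₂. Exposed to 1 μM test compound or none for 15 min; eGFP imaged by confocal microscopy (ex 488 nm, em 545 nm). ≥3 replicates, repeated three times.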

The test system of a further data set is PAC1R-eGFP. Description: Confocal microscopy of nuclear translocation of PAC1R-eGFP in PAC1R-CHO cells. Format: cell-based, mouse. As to conditions: 1 μM, 15 min, vs control cells. The method in brief:
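CHO-K1 cells (DMEM, 10% FBS, 37°C, 5% CO₂) stably transfected with C-terminally eGFP-tagged wild-type or Cys25Ala PAC1-R, selected with G418 (0.8–1 mg/mL) and cloned by limiting dilution; at least three matched clones were used. Cells were exposed to 1 μM test compound for 15 min, then imaged by confocal microscopy (ex 488/em 545 nm). Translocation was taken as nuclear/whole-cell fluorescence, with ≥3 replicates repeated three times.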

Data set [8] relates to PAC1-R. The conditions noted are these: cited from earlier work. This is another data set of the same source.
For data set [9] the following is noted: ref [20], [21]; cited from earlier work.
The next data set deals with PAC1-EC1. As to conditions: PAC1-EC1 pre-saturated with PACAP(28–38); previous study; ref [19]; cited from earlier work.
Data set [10] relates to PAC1-R. The conditions noted are these: cited from earlier work. The source holds these as a separate data set.
The conditions of data set [11]: ref [10]; cited from earlier work.
In data set [12] the target is T1, recombinant PAC1-EC1 protein.
T1 chain: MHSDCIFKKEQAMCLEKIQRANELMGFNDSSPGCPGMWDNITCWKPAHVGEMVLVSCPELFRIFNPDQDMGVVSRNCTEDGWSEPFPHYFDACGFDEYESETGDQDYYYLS
Description: ITC.

Where [13] appears, read: RGC-5, 50 μM 2-bromopalmitate with 1 μM peptide.

Entries after “also recorded” stand apart in the source; their conditions may differ. Read-outs that look alike come from different tables or passages of the source. Ends that are not written are not given here.

In the case of `CCCCCCCCCCCCCCC(Br)C(=O)O` (stereo not drawn) [2-bromopalmitate, reference compound], the “inhibition of oxidative stress-induced nuclear translocation and increase of PAC1-R expression” value in the data set with PAC1-R [1] (ref [23]) is “can inhibit”. For the same molecule, in the data set on RGC-5 cells [2] (50 μM 2-bromopalmitate, TUNEL), the “inhibition of anti-apoptotic activities of PACAP(28-38) and TAT” value is listed as “significantly inhibited”. Also, in the data set on PAC1-R in RGC-5 cells (setting [13]), the “inhibition of nuclear translocation of PAC1-R induced by PACAP(28-38) or TAT” value is given as “effectively inhibited” and the “inhibition of up-regulation of PAC1-R induced by PACAP(28-38) or TAT” value is listed as “effectively inhibited”. For the same molecule, in the data set on PACAP (50 μM 2-bromopalmitate, 30 min, ELISA), the “inhibition of PACAP(28-38)- or TAT-induced PACAP expression” value was “inhibited”. Moreover, the “inhibition of PACAP(28-38)- or TAT-induced PACAP promoter activity” value in the data set on PACAP promoter (50 μM 2-bromopalmitate, 15 min) is on record as “significantly inhibited”. Besides, in the data set on PAC1-R promoter (50 μM 2-bromopalmitate, 15 min), the “inhibition of PACAP(28-38)- or TAT-induced PAC1-R promoter activity” value was “significantly inhibited”. Also, the “truncated forms of PAC1-R with molecular weight smaller than 35 kDa” value with PAC1-R [3] (50 μM 2-bromopalmitate with PACAP(28-38) or TAT, Western blot) was “decrease”. The “inhibition of PACAP(28-38)- or TAT-induced PAC1-R expression” value with PAC1-R [3] (50 μM 2-bromopalmitate, 30 min, Western blot) is recorded as “inhibited”.
In the case of `C[n+]1ccc(-c2ccccc2)cc1` [MPP, 1-methyl-4-phenylpyridinium, reference compound], the “apoptosis in RGC-5 cells” value with RGC-5 cells [4] (8 mM MPP, MTT assay) is recorded as “significant apoptosis”. Further, the “cells remaining viable after MPP” value with RGC-5 cells [4] (RGC-5, 8 mM MPP, 24 h, MTT, % of cells without MPP) is “about 31%”. In addition, in the data set with RGC-5 cells [2] (24 h), the “number of TUNEL-positive cells” value is reported as “increased the number of TUNEL-positive cells”.
On to GKRYKQRVKNK [PACAP(28-38)], for which, in data set [5], the “ChIP-PCR band for PAC1-R promoter sequence” value is “positive band”. Besides, in the data set on RGC-5 cells [4] (RGC-5, 24 h, MTT), the “protection against decrease of cell viability induced by MPP” value is given as “significantly blocked”. The “ChIP-PCR band for PACAP promoter sequence” value in data set [6] is “positive band”. The “nuclear translocation of M-PAC1-R (Cys25/Ala25)” value in [7] was “significantly weaker than that of the wild-type PAC1-R; also recorded: can not induce significant trafficking or aggregation”. Further, in the data set on RGC-5 cells [2] (24 h), the “TUNEL signal (MPP-induced apoptosis)” value is “significantly reduced”. In the data set with PAC1R-eGFP, the “nuclear translocation of PAC1R-eGFP” value is “significantly detected”. In the data set with PAC1-R in RGC-5 cells, the “PAC1-R level in RGC-5 cells (immunofluorescence)” value was “increase the PAC1-R level”. In addition, the “nuclear translocation of PAC1-R in RGC-5 cells” value with PAC1-R in RGC-5 cells was “induce significant nuclear translocation of PAC1-R”. The “expression level of PACAP (ELISA)” value was “significantly increase” with PACAP (0.01 μM–10 μM, 30 min) and “increased” in the data set on PACAP (0.1 μM–10 μM, 30 min). Also, in the data set on PACAP, the “positive effect on PACAP expression level” value is on record as “decreased”. Further, in the data set with PACAP promoter (0.1 μM–10 μM, 15 min), the “promoter activity of PACAP” value is given as “significantly enhanced; also recorded: increased”. The “positive effect on PACAP’s promoter activity” value in the data set on PACAP promoter is listed as “decreased”. In the data set with PAC1-R [8] (ref [16], [17]), the “binding to allosteric regulatory site” value is “binds to the allosteric regulatory site through both conformational and charge interaction”. Besides, the “promoter activity of PAC1-R” value in the data set on PAC1-R promoter (0.1 μM–1 μM, 15 min) was “significantly enhanced”; with PAC1-R promoter (0.1–100 μM, 15 min (legend of Figure 3B), *P<0.01 vs 0 μM), “significantly enhanced”. For the same molecule, the “PAC1-R expression by Western blot” value in the data set on PAC1-R [3] (30 min) is “increased positively with the concentrations”. In addition, the “PAC1-R truncated form (about 35 kDa)” value in the data set on PAC1-R [3] (Western blot, 30 min) is given as “induced”. Further, the cytoprotective activities entry in data set [9] is listed as “significant cytoprotective activities”.
As to GRKKRRQRRRP [TAT], the “ChIP-PCR band for PAC1-R promoter sequence” value in data set [5] is “positive band”. The “protection against decrease of cell viability induced by MPP” value in the data set with RGC-5 cells [4] (RGC-5, 24 h, MTT) is “significantly blocked”. For the same molecule, the “ChIP-PCR band for PACAP promoter sequence” value in data set [6] was “positive band”. Further, the “nuclear translocation of M-PAC1-R (Cys25/Ala25)” value in data set [7] was “significantly weaker than that of the wild-type PAC1-R; also recorded: can not induce significant trafficking or aggregation”. For the same molecule, in the data set with RGC-5 cells [2] (24 h), the “TUNEL signal (MPP-induced apoptosis)” value is recorded as “significantly reduced”. Besides, in the data set with PAC1R-eGFP, the “nuclear translocation of PAC1R-eGFP” value was “significantly detected”. Also, the “binding signal from titration of TAT” value in the data set on PAC1-EC1 is listed as “no binding signal is detected”. Further, in the data set with PAC1-R in RGC-5 cells, the “PAC1-R level in RGC-5 cells (immunofluorescence)” value is “increase the PAC1-R level” and the “nuclear translocation of PAC1-R in RGC-5 cells” value was “induce significant nuclear translocation of PAC1-R”. Besides, the “expression level of PACAP (ELISA)” value in the data set with PACAP (0.1 μM–10 μM, 30 min) is listed as “significantly increase; also recorded: increased”. Besides, the “positive effect on PACAP expression level” value in the data set with PACAP is recorded as “decreased”. In the data set with PACAP promoter (0.01 μM–10 μM, 15 min), the “promoter activity of PACAP” value is on record as “significantly enhanced”. Besides, the “promoter activity of PACAP” value in the data set with PACAP promoter (0.1 μM–10 μM, 15 min) was “increased”. For the same molecule, in the data set on PACAP promoter, the “positive effect on PACAP’s promoter activity” value is “decreased”. Further, the “binding to allosteric regulatory site” value in the data set on PAC1-R [8] (ref [19]) is listed as “binds to the same allosteric regulatory site mainly through charge interaction”. Besides, the “promoter activity of PAC1-R” value in the data set on PAC1-R promoter (0.1 μM–1 μM, 15 min) is on record as “significantly enhanced”. Further, the “PAC1-R expression by Western blot” value with PAC1-R [3] (30 min) is reported as “increased positively with the concentrations”. In the data set with PAC1-R [3] (Western blot, 30 min), the “PAC1-R truncated form (about 35 kDa)” value is “induced”. The cytoprotective activities entry in data set [9] was “significant cytoprotective activities”.
As to “PACAP38: form of PACAP, ligand of PAC1-R (HSDGIFTDSYSRYRKQMAVKKYLAAVLGKRYKQRVKNK; ends and bridges not checked; UniProt P18509 132-169, looked up)”, in the data set with PAC1-R [1] (ref [22], [23]), the “PAC1-R’s own expression” value is on record as “up-regulate PAC1-R’s own expression” and the “nuclear translocation of PAC1-R” value is “induce the nuclear translocation of PAC1-R”. In the data set with PAC1-R [10] (compared with PACAP27, ref [2]), the “activation of PAC1-R” value is “significantly more complete and effective activity than PACAP27”.
Consider “PACAP(6-38): PAC1-R antagonist (FTDSYSRYRKQMAVKKYLAAVLGKRYKQRVKNK; ends and bridges not checked; UniProt P18509 137-169, looked up, fragment)”, for which, in the data set on PAC1-R [10] (ref [15]), the “antagonism of PAC1-R” value is given as “full antagonist”.
As to “pituitary adenylate cyclase-activating polypeptide (HSDGIFTDSYSRYRKQMAVKKYLAAVLGKRYKQRVKNK; ends and bridges not checked; UniProt P18509 132-169, looked up) [PACAP]”, the “therapeutic effect mediated by PAC1-R” value in [11] is listed as “significant therapeutic effect”.
Consider GKRYKQRVKNK (ends and bridges not checked) [PACAP(28-38)], for which the Ka in data set [12] was 635000 M⁻¹.
With GRKKRRQRRRP [TAT], in [12], the Ka worked out at 503000 M⁻¹.
